Key:
Assay type in all cases: functional, cell-based
Settings in all cases: Homo sapiens
MCF7 [1] = assay: Inhibitory activity against MCF-7 wt cell line using MTT assay (ER+,pgR+,wildtype p53)
Procedure, shortened: (§1)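 Cells were grown in RPMI 1640 with 2 mM L-glutamine, penicillin/streptomycin and 10% heat-inactivated FCS. Drugs were taken from 10 mM DMSO stocks. Viability was read by MTT at 0.4 mg/mL final for 4 h at 37 °C, with formazan dissolved in DMSO plus glycine buffer and read at 550 nm. IC50 is the concentration halving absorbance versus untreated controls, taken from dose-response curves.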

ZR-75-1 = assay: Inhibitory activity against ZR-75-1 cell line using MTT assay (ER+,pgr+,mutant p53); procedure, shortened: as §1
T47D = assay: Inhibitory activity against T47D cell line using MTT assay (ER+,mutant p53); procedure, shortened: as §1
MDA-MB-231 = assay: Inhibitory activity against MDA-231 cell line using MTT assay (ER-,EGFR+,mutant p53); procedure, shortened: as §1
SK-BR-3 = assay: Inhibitory activity against SKBR-3 cell line using MTT assay (ER-amplified erB2,mutant p53); procedure, shortened: as §1
MDA-MB-468 = assay: Inhibitory activity against MDA-468 cell line using MTT assay (ER-, amplified EGFR, mutant p53); procedure, shortened: as §1
NCI-H460 [2] = assay: Inhibitory activity against NCI-H460 cell line using MTT assay
Procedure, shortened: (§2)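 This is a 7-day MTT assay in RPMI 1640 with 2 mM L-glutamine, antibiotics and 10% heat-inactivated FCS. The H460pv8/eto variant was kept in 1 µM etoposide. MTT was used at 0.4 mg/mL final for 4 h at 37 °C, and formazan was dissolved in DMSO/glycine buffer and read at 550 nm. IC50 is the 50% absorbance reduction versus untreated controls, from dose-response curves.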

A549 = assay: Inhibitory activity against A549 cell line using MTT assay(Wild type p53); procedure, shortened: as §1
NCI-H358 [3] = assay: (§3) Inhibitory activity against NCI-H358 cell line using MTT assay(mutant p53); procedure, shortened: as §1
NCI-H647 = assay: Inhibitory activity against NCI-H647 cell line using MTT assay(mutant p53); procedure, shortened: as §1
NCI-H322M = assay: (§4) Inhibitory activity against NCI-H322 cell line using MTT assay(mutant p53); procedure, shortened: as §1
NCI-H460 [4] = assay: (§5) Inhibitory activity against NCI-H460 cell line using MTT assay(Wild type p53); procedure, shortened: as §1
NCI-H226 [5] = assay: Inhibitory activity against NCI-H226 cell line using MTT assay(mutant p53); procedure, shortened: as §1
NCI-H460 [6] = assay: Inhibitory activity against H460pv8 cell line using MTT assay; procedure, shortened: as §2
F460pv8/eto = assay: Inhibitory activity against […] using MTT assay; procedure, shortened: as §2
MCF7 [7] = assay: Inhibitory activity against MCF7wt cell line using MTT assay; procedure, shortened: as §1
NCI/ADR-RES = assay: Inhibitory activity against MCF-7/adr cell line using MTT assay; procedure, shortened: as §1
NCI-H358 [8] = assay: as §5
Procedure, shortened: (§6)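 Human NSCLC lines grown in RPMI 1640 with 2 mM L-glutamine, penicillin/streptomycin and 10% heat-inactivated FCS. Drugs were taken from 10 mM DMSO stocks. Cells were exposed for 7 days, then given MTT at 0.4 mg/mL final for 4 h at 37 °C. Formazan was dissolved in DMSO/glycine buffer and read at 550 nm. IC50 is the 50% absorbance drop versus untreated controls, read from dose-response curves.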

NCI-H460 [9] = assay: as §4; procedure, shortened: as §6
NCI-H226 [10] = assay: as §3; procedure, shortened: as §6

Structure (SMILES) | IC50 (MCF7 [1]) [nM] | IC50 (ZR-75-1) [nM] | IC50 (T47D) [nM] | IC50 (MDA-MB-231) [nM] | IC50 (SK-BR-3) [nM] | IC50 (MDA-MB-468) [nM] | IC50 (NCI-H460 [2]) [nM] | IC50 (A549) [nM] | IC50 (NCI-H358 [3]) [nM] | IC50 (NCI-H647) [nM] | IC50 (NCI-H322M) [nM] | IC50 (NCI-H460 [4]) [nM] | IC50 (NCI-H226 [5]) [nM] | IC50 (NCI-H460 [6]) [nM] | IC50 (F460pv8/eto) [nM] | IC50 (MCF7 [7]) [nM] | IC50 (NCI/ADR-RES) [nM] | IC50 (NCI-H358 [8]) [nM] | IC50 (NCI-H460 [9]) [nM] | IC50 (NCI-H226 [10]) [nM]
COc1cccc2c1C(=O)c1c(O)c3c(c(O)c1C2=O)C[C@@](O)(C(=O)CO)C[C@@H]3O[C@H]1C[C@H](N)[C@H](O)[C@H](C)O1 [DOXORUBICIN] | 1 | 9 | 7 | 6 | 20 | 5 | 10 | 4 | 130 | < 1 | 30 | 10 | 8 | 4 | 20 |  |  |  |  | 
Nc1ccc2c(c1)Nc1c3ccccc3nc3cccc-2c13 | 50 | 30 | 270 | 230 | 20 | 40 | 70 | 80 | 400 | 80 | 140 | 70 | 170 | 50 | 120 | 50 | 355 |  |  | 
COc1cc([C@@H]2c3cc4c(cc3[C@@H](O[C@@H]3O[C@@H]5CO[C@@H](C)O[C@H]5[C@H](O)[C@H]3O)[C@H]3COC(=O)[C@H]23)OCO4)cc(OC)c1O [ETOPOSIDE] | 85 | 240 | 160 | 150 | 300 | 600 | 100 | 160 | 1500 | 80 | 1590 | 100 | 240 | 390 | 740 |  |  |  |  | 
N#CCCCc1cc2cccc3c2c(n1)-c1ccccc1N3 | 3790 | 2700 | 3590 | 2050 | 3450 | 1870 | 1170 | 1330 | 2010 | 1680 | 1530 | 1170 | 1210 | 1120 |  |  |  |  |  | 
Clc1ccc2c(c1)-c1cccc3nc4ccccc4c(c13)N2 | 1670 | 5590 | 5550 | 5450 | 1030 | 310 | 3900 | 7100 | 6030 | 5300 | > 10000 | 3900 | > 10000 | 3770 | 6470 | 1670 | 6310 |  |  | 
COc1cc(NS(C)(=O)=O)ccc1Nc1c2ccccc2nc2ccccc12 [AMSACRINE] | 75 | 180 | 220 | 140 | 60 | 490 | 60 | 30 | 150 | 70 | 210 | 60 | 1010 | 200 | 40 | 75 | 1160 |  |  | 
c1ccc2c(c1)Nc1cccc3cc4[n+](c-2c13)CCC4 | 150 | 170 | 160 | 190 | 120 | 180 | 180 | 160 | 110 | 120 | 170 | 180 | 220 | 130 | 100 | 150 | 165 |  |  | 
Cc1ccc2c(c1)-c1cccc3nc4ccccc4c(c13)N2 | 180 | 390 | 2130 | 550 | 450 | 170 | 710 | 810 | 600 | 800 | 840 | 710 | 1220 | 490 | 490 | 180 | 1210 |  |  | 
c1ccc2c(c1)Nc1c3ccccc3nc3cccc-2c13 | 270 | 850 | 690 | 540 | 150 | 90 | 520 | 490 | 460 | 540 | 490 | 520 | 750 | 320 | 340 | 270 | 630 |  |  | 
c1ccc2c(c1)Nc1cccc3ccnc-2c13 | 830 | 1550 | 2100 | 1730 | 580 | 1370 | 2060 | 2140 | 1420 | 2200 | 1860 | 2060 | 2340 | 1100 | 1070 |  |  |  |  | 
O=[N+]([O-])c1ccc2c(c1)Nc1c3ccccc3nc3cccc-2c13 | 550 | 30 | > 10000 | > 10000 | 120 | 40 |  | > 10000 |  | 950 |  |  | > 10000 |  |  |  |  | > 10000 | > 10000 | 9500
N#CCCCc1cnc2c3c(cccc13)Nc1ccccc1-2 | 270 | 720 | 1310 | 960 | 420 | 320 | 2560 | 2570 | 2380 | 2920 | 2270 | 2560 | 2720 | 2060 | 1090 | 270 | 610 |  |  | 

From ChEMBL document CHEMBL1133721, “Antitumor polycyclic acridines. 7. Synthesis and biological properties of DNA affinic tetra- and pentacyclic acridines” (J Med Chem, 2000)
